tested on: Plasmodium falciparum; assay: Resistance index, ratio of IC50 for chloroquine-resistant Plasmodium falciparum K1 to IC50 for drug-sensitive Plasmodium falciparum 3D7; format: functional; details: not given

Row | SMILES | Ratio IC50
1 | O=C1C(c2ccc(Oc3ccccc3)cc2)=[N+]([O-])c2ccccc21 | 0.4
2 | O=C1C(c2ccc(Oc3ccccc3)cc2)=[N+]([O-])c2cc3c(cc21)OCO3 | 0.5
3 | COc1ccc2c(c1)C(=O)C(c1ccc(OC(F)(F)F)cc1)=[N+]2[O-] | 2.7
4 | COc1ccc(C2=[N+]([O-])c3cc(OC(F)(F)F)ccc3C2=O)cc1 | 5.3

tested on: not listed separately; assay: Cytotoxicity against human MCF7 cells after 48 hrs by MTT assay; format: cell-based; details: not given

Row | SMILES | CC50 at 48 h [nM]
5 | O=C1C(c2ccc(Oc3ccccc3)cc2)=[N+]([O-])c2ccccc21 | 11100
6 | COc1ccc2c(c1)C(=O)C(c1ccccc1)=[N+]2[O-] | 13400
7 | O=C1C(c2ccc(C(F)(F)F)cc2)=[N+]([O-])c2ccccc21 | 34300
8 | CCCC1=[N+]([O-])c2ccccc2C1=O | 26400
9 | O=C1C(c2ccc(Oc3ccccc3)cc2)=[N+]([O-])c2cc3c(cc21)OCO3 | 12200
10 | O=C1C(c2ccc(CO)cc2)=[N+]([O-])c2ccccc21 | 39500
11 | COc1ccc2c(c1)[N+]([O-])=C(c1ccc(Cl)cc1)C2=O | 10400
12 | CCN(CC)c1ccc(C2=[N+]([O-])c3ccc(OC)cc3C2=O)cc1 | 17600
13 | O=C1C(c2ccc(Oc3ccccc3)cc2)=[N+]([O-])c2cc(OCc3ccccc3)ccc21 | 2200
14 | COc1ccc2c(c1)C(=O)C(c1ccc(-c3ccc(Cl)cc3)cc1)=[N+]2[O-] | 12100
15 | COC(=O)c1ccc2c(c1)[N+]([O-])=C(c1ccc(OC)cc1)C2=O | 40200
16 | O=C1C(c2ccc(Cl)c(Cl)c2)=[N+]([O-])c2cc3c(cc21)OCO3 | 7400
17 | COc1ccc(C2=[N+]([O-])c3cc(Cl)ccc3C2=O)cc1 | 22200
18 | COc1ccc(C2=[N+]([O-])c3cc(C)ccc3C2=O)cc1 | 14900
19 | COc1ccc(C2=[N+]([O-])c3ccc(OC)cc3C2=O)c(C)c1 | 300
20 | COc1ccc2c(c1)C(=O)C(c1ccsc1)=[N+]2[O-] | 12300
21 | COc1ccc2c(c1)C(=O)C(c1ccc(OC)c(C)c1)=[N+]2[O-] | > 33600
22 | COc1ccc2c(c1)C(=O)C(c1ccc(C(C)(C)C)cc1)=[N+]2[O-] | 11000
23 | O=C1C(c2ccc(Cl)c(C(F)(F)F)c2)=[N+]([O-])c2ccccc21 | 2000
24 | Cc1ccc(C2=[N+]([O-])c3ccccc3C2=O)cc1 | 15000
25 | COc1ccc2c(c1)C(=O)C(c1cc(OC)c3ccccc3c1)=[N+]2[O-] | 14400
26 | COc1ccc2c(c1)C(=O)C(c1ccc(OC(F)(F)F)cc1)=[N+]2[O-] | 8300
27 | COc1ccc(C2=[N+]([O-])c3cc(OC(F)(F)F)ccc3C2=O)cc1 | 11700

tested on: Plasmodium falciparum; assay: Resistance index, ratio of IC50 for chloroquine-resistant Plasmodium falciparum FcB1 to IC50 for drug-sensitive Plasmodium falciparum 3D7; format: functional; details: not given

Row | SMILES | Ratio IC50
28 | O=C1C(c2ccc(Oc3ccccc3)cc2)=[N+]([O-])c2ccccc21 | 1.8
29 | O=C1C(c2ccc(Oc3ccccc3)cc2)=[N+]([O-])c2cc3c(cc21)OCO3 | 0.6
30 | COc1ccc2c(c1)C(=O)C(c1ccc(OC(F)(F)F)cc1)=[N+]2[O-] | 0.7
31 | COc1ccc(C2=[N+]([O-])c3cc(OC(F)(F)F)ccc3C2=O)cc1 | 6.3

tested on: not listed separately; assay: Selectivity index, ratio of CC50 for human MCF7 cells to IC50 for chloroquine-resistant Plasmodium falciparum FcB1; format: functional; details: not given
In short: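 XTT 0.5 mg/mL added for 180 min, formazan read at 450 nm, value taken from dose–response curves, two experiments in triplicate. This CC50 is divided by the FcB1 IC50 to give the index.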

Row | SMILES | Ratio CC50/IC50
32 | O=C1C(c2ccc(Oc3ccccc3)cc2)=[N+]([O-])c2ccccc21 | 42
33 | COc1ccc2c(c1)C(=O)C(c1ccccc1)=[N+]2[O-] | 73
34 | O=C1C(c2ccc(C(F)(F)F)cc2)=[N+]([O-])c2ccccc21 | 29
35 | CCCC1=[N+]([O-])c2ccccc2C1=O | 2
36 | O=C1C(c2ccc(Oc3ccccc3)cc2)=[N+]([O-])c2cc3c(cc21)OCO3 | 74
37 | O=C1C(c2ccc(CO)cc2)=[N+]([O-])c2ccccc21 | 10
38 | COc1ccc2c(c1)[N+]([O-])=C(c1ccc(Cl)cc1)C2=O | 69
39 | CCN(CC)c1ccc(C2=[N+]([O-])c3ccc(OC)cc3C2=O)cc1 | 134
40 | O=C1C(c2ccc(Oc3ccccc3)cc2)=[N+]([O-])c2cc(OCc3ccccc3)ccc21 | 3.2
41 | COc1ccc2c(c1)C(=O)C(c1ccc(-c3ccc(Cl)cc3)cc1)=[N+]2[O-] | 19
42 | COC(=O)c1ccc2c(c1)[N+]([O-])=C(c1ccc(OC)cc1)C2=O | 194.9
43 | O=C1C(c2ccc(Cl)c(Cl)c2)=[N+]([O-])c2cc3c(cc21)OCO3 | 38.1
44 | COc1ccc(C2=[N+]([O-])c3cc(Cl)ccc3C2=O)cc1 | 116.5
45 | COc1ccc(C2=[N+]([O-])c3cc(C)ccc3C2=O)cc1 | 75
46 | COc1ccc(C2=[N+]([O-])c3ccc(OC)cc3C2=O)c(C)c1 | 0.3
47 | COc1ccc2c(c1)C(=O)C(c1ccsc1)=[N+]2[O-] | 45.5
48 | COc1ccc2c(c1)C(=O)C(c1ccc(OC)c(C)c1)=[N+]2[O-] | >764
49 | COc1ccc2c(c1)C(=O)C(c1ccc(C(C)(C)C)cc1)=[N+]2[O-] | 53.9
50 | O=C1C(c2ccc(Cl)c(C(F)(F)F)c2)=[N+]([O-])c2ccccc21 | 1.9
51 | Cc1ccc(C2=[N+]([O-])c3ccccc3C2=O)cc1 | 8.5
52 | COc1ccc2c(c1)C(=O)C(c1cc(OC)c3ccccc3c1)=[N+]2[O-] | 107
53 | COc1ccc2c(c1)C(=O)C(c1ccc(OC(F)(F)F)cc1)=[N+]2[O-] | 415
54 | COc1ccc(C2=[N+]([O-])c3cc(OC(F)(F)F)ccc3C2=O)cc1 | 88.1

tested on: Plasmodium falciparum; assay: Antimalarial activity against Plasmodium falciparum K1 assessed as [3H]hypoxanthine incorporation by scintillation counting; format: functional, organism-based; details: not given

Row | SMILES | IC50 [nM]
55 | O=C1C(c2ccc(Oc3ccccc3)cc2)=[N+]([O-])c2ccccc21 | 60
56 | O=C1C(c2ccc(Oc3ccccc3)cc2)=[N+]([O-])c2cc3c(cc21)OCO3 | 138
57 | COc1ccc2c(c1)C(=O)C(c1ccc(OC(F)(F)F)cc1)=[N+]2[O-] | 81
58 | COc1ccc(C2=[N+]([O-])c3cc(OC(F)(F)F)ccc3C2=O)cc1 | 112

tested on: Plasmodium falciparum; assay: Antimalarial activity against chloroquine-resistant Plasmodium falciparum FcB1 assessed as [3H]hypoxanthine incorporation after 48 hrs by beta-counter; format: functional, organism-based; details: FcB1/Columbia
In short: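 Primary assay (Toulouse) on FcB1 cultured in RPMI with 25 mM HEPES and 10% human serum, O RBCs. Serial dilutions in triplicate, 2% parasitaemia, 2% haematocrit, 48 h at 37 °C, 5% CO2. [3H]-hypoxanthine added at 24 h, freeze-thaw harvest, β-counting. IC50 by linear regression on the linear segment of the semilog inhibition curve. Three independent repeats.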

Row | SMILES | IC50 [nM]
59 | O=C1C(c2ccc(Oc3ccccc3)cc2)=[N+]([O-])c2ccccc21 | 264
60 | COc1ccc2c(c1)C(=O)C(c1ccccc1)=[N+]2[O-] | 184
61 | O=C1C(c2ccc(C(F)(F)F)cc2)=[N+]([O-])c2ccccc21 | 1170
62 | CCCC1=[N+]([O-])c2ccccc2C1=O | 12200
63 | O=C1C(c2ccc(Oc3ccccc3)cc2)=[N+]([O-])c2cc3c(cc21)OCO3 | 165
64 | O=C1C(c2ccc(CO)cc2)=[N+]([O-])c2ccccc21 | 3950
65 | COc1ccc2c(c1)[N+]([O-])=C(c1ccc(Cl)cc1)C2=O | 150
66 | CCN(CC)c1ccc(C2=[N+]([O-])c3ccc(OC)cc3C2=O)cc1 | 131
67 | O=C1C(c2ccc(Oc3ccccc3)cc2)=[N+]([O-])c2cc(OCc3ccccc3)ccc21 | 665
68 | COc1ccc2c(c1)C(=O)C(c1ccc(-c3ccc(Cl)cc3)cc1)=[N+]2[O-] | 630
69 | COC(=O)c1ccc2c(c1)[N+]([O-])=C(c1ccc(OC)cc1)C2=O | 206
70 | O=C1C(c2ccc(Cl)c(Cl)c2)=[N+]([O-])c2cc3c(cc21)OCO3 | 195
71 | COc1ccc(C2=[N+]([O-])c3cc(Cl)ccc3C2=O)cc1 | 191
72 | COc1ccc(C2=[N+]([O-])c3cc(C)ccc3C2=O)cc1 | 198
73 | COc1ccc(C2=[N+]([O-])c3ccc(OC)cc3C2=O)c(C)c1 | 1040
74 | COc1ccc2c(c1)C(=O)C(c1ccsc1)=[N+]2[O-] | 270
75 | COc1ccc2c(c1)C(=O)C(c1ccc(OC)c(C)c1)=[N+]2[O-] | 44
76 | COc1ccc2c(c1)C(=O)C(c1ccc(C(C)(C)C)cc1)=[N+]2[O-] | 204
77 | O=C1C(c2ccc(Cl)c(C(F)(F)F)c2)=[N+]([O-])c2ccccc21 | 1040
78 | Cc1ccc(C2=[N+]([O-])c3ccccc3C2=O)cc1 | 1770
79 | COc1ccc2c(c1)C(=O)C(c1cc(OC)c3ccccc3c1)=[N+]2[O-] | 135
80 | COc1ccc2c(c1)C(=O)C(c1ccc(OC(F)(F)F)cc1)=[N+]2[O-] | 20
81 | COc1ccc(C2=[N+]([O-])c3cc(OC(F)(F)F)ccc3C2=O)cc1 | 133

tested on: Plasmodium falciparum; assay: Antimalarial activity against drug-sensitive Plasmodium falciparum 3D7 assessed as [3H]hypoxanthine incorporation by scintillation counting; format: functional, organism-based; details: not given

Row | SMILES | IC50 [nM]
82 | O=C1C(c2ccc(Oc3ccccc3)cc2)=[N+]([O-])c2ccccc21 | 148
83 | O=C1C(c2ccc(Oc3ccccc3)cc2)=[N+]([O-])c2cc3c(cc21)OCO3 | 285
84 | COc1ccc2c(c1)C(=O)C(c1ccc(OC(F)(F)F)cc1)=[N+]2[O-] | 30
85 | COc1ccc(C2=[N+]([O-])c3cc(OC(F)(F)F)ccc3C2=O)cc1 | 21

tested on: not listed separately; assay: Cytotoxicity against human KB cells after 72 hrs by alamar blue assay; format: cell-based; details: not given
In short: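 KB cells were seeded at 4×10^4 cells/mL in RPMI 1640 with 10% heat-inactivated FCS and left 24 h at 37 °C, 5% CO2. A dilution series was added in triplicate for 72 h, then AlamarBlue for 2–4 h. Fluorescence was read at ex 530/em 585 nm, with podophyllotoxin as positive control and values from curve fitting.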

Row | SMILES | CC50 at 72 h [nM]
86 | COc1ccc2c(c1)C(=O)C(c1ccc(OC(F)(F)F)cc1)=[N+]2[O-] | 11000
87 | COc1ccc(C2=[N+]([O-])c3cc(OC(F)(F)F)ccc3C2=O)cc1 | 16000

— ChEMBL document CHEMBL1156797, “Synthesis and antiplasmodial activity of new indolone N-oxide derivatives” (J Med Chem, 2010)
